Experimental data reported in ChEMBL document CHEMBL1140626, “Quantitative structure-activity relationship of peptides binding to the class II major histocompatibility complex molecule Aq associated with autoimmune arthritis” (J Med Chem, 2007).

Experiments:
Assay type in all cases: cell-based
[1] = Displacement of biotinylated CLIP peptide from H-2Aq expressed in M12Q 14-7 cells at 250 uM
Summary of the method: (§1)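 Competition binding on M12Q 14-7 cells transfected with H-2Aq. Test peptide (seven levels, 750 to 1 µM) co-incubated 2.5 h at 37 °C with biotinylated CLIP at 5 µM. After washing, cells were stained with streptavidin-PE and read by flow cytometry. % inhibition was taken from gated mean fluorescence against the no-inhibitor control, after subtracting the no-CLIP background. Duplicates, repeated once; duplicate averages were used.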

[2] = Displacement of biotinylated CLIP peptide from H-2Aq expressed in M12Q 14-7 cells at 83 uM; summary of the method: as §1
[3] = Displacement of biotinylated CLIP peptide from H-2Aq expressed in M12Q 14-7 cells at 28 uM; summary of the method: as §1

Row | Substance | inhibition [1] [%] | inhibition [2] [%] | inhibition [3] [%]
1 | Ac-ITSFKMRYK-NH2 | 80 | 69 | 50
2 | Ac-IMTFKMYVK-NH2 | 48 | 40 | 13
3 | Ac-IMTFKAVYK-NH2 | 72 | 59 | 47
4 | Ac-IMSFKTRDK-NH2 | 54 | 27 | 15
5 | Ac-IAMFKSVNK-NH2 | 50 | 32 | 19
6 | Ac-IAMFKMRSK-NH2 | 78 | 63 | 40
7 | Ac-IVAFKTVVK-NH2 | 41 | 27 | 22
8 | Ac-IAAFKADSK-NH2 | 53 | 36 | 31
9 | Ac-ITMFKVVYK-NH2 | 59 | 50 | 35
10 | Ac-IMMFKVRRK-NH2 | 74 | 52 | 36
11 | Ac-ITMFKMDRK-NH2 | 62 | 46 | 26
12 | Ac-IATFKTYYK-NH2 | 70 | 58 | 38
13 | Ac-ITTFKSSSK-NH2 | 20 | 6 | 6
14 | Ac-ISTFKARVK-NH2 | 74 | 58 | 39
15 | Ac-IAVFKMVRK-NH2 | 70 | 59 | 42
16 | Ac-IVSFKAYRK-NH2 | 51 | 61 | 49
17 | Ac-IMMFKMSDK-NH2 | 30 | 17 | 4
18 | Ac-IMMFKTDVK-NH2 | 16 | 24 | 10
19 | Ac-ISAFKTNRK-NH2 | 84 | 61 | 42
